Measured values pooled from the literature.

`COc1cc(Cl)c(C(=O)N[C@@H](CN[C@H]2CC[C@@H](N)CC2)Cc2ccc(C#N)cc2)cc1-c1ccc(CN[C@H](C)c2ccc(C)cc2)o1` has a solubility of greater than 3070 µg/mL (aqueous buffer; pH 6.5).
`Fc1ccc(-c2nc3c(N4CCN5CCC4CC5)nccc3[nH]2)cc1F` gave a solubility of greater than 200 µM (shake flask; aqueous buffer; pH 6.5).
The solubility of `Cl.Clc1ccc2c(nc(N3CCNCC3)n2Cc2ccccc2)c1Cl` is reported as 70 µM (shake flask; aqueous buffer; 20 h, pH 6.5, 25 °C).
With `C[C@]12CCCN1CC1=NNC(=O)c3cc(F)cc4[nH]c2c1c34` the solubility was 49000 µg/mL (ethanol).
With `CCc1nc2nc(C)cc(Nc3ccc(Cl)cc3)n2n1` the solubility was 170 to 350 µM (nephelometry; aqueous buffer; pH 6.5).
For `CCCCCCCCN1CCCC1=O`, the solubility was 4800 µM (PBS; 48 h, pH 7.4, 25 °C).
`O=C(Nc1c2c(cc3c1CCC3)CCC2)NS(=O)(=O)/C=C/c1nccs1` has a solubility of 646 µg/mL (PBS; 24 h, pH 6.8, 37 °C).
For `COCc1nn(Cc2ccc(Cn3ccccc3=O)cc2)cc1C(=O)NCc1c(F)ccc(OC)c1F`, the solubility was 9 µg/mL (FaSSIF; 4 h, pH 1.6).
`COc1cccc2c(NCc3ccccc3)nc(-n3c(=O)oc4ccccc43)nc12` gave a solubility of less than 0.01 µg/mL (aqueous buffer; pH 7.4).
For `CCOc1ccc2cc(-c3nn(C4CCCC4)c(N)c3C(N)=O)cnc2c1`, the solubility was 98.7 µM (PBS; pH 6.5, 25 °C).
`CCC(=O)O[C@]1(C(=O)SCF)[C@H](C)C[C@H]2[C@@H]3C[C@H](F)C4=CC(=O)C=C[C@]4(C)[C@@]3(F)[C@@H](O)C[C@@]21C` gave a solubility of 3.12 µM (FaSSIF).
`CC(C)Cc1ccc(C(C)C(=O)O)cc1` (centres unmarked) has a solubility of 4580 µg/mL (PBS; pH 7.4).
`NCCCCNc1nc2cc(Cl)ccc2n1Cc1ccccc1` gave a solubility of no less than 200 µM (shake flask; aqueous buffer; 20 h, pH 6.5, 25 °C).
`COc1cccc(OC)c1-c1nc(C(=O)N[C@@H](CC(C)C)C(=O)O)cn1-c1cccc2ccccc12` gave a solubility of greater than 145 µg/mL (aqueous buffer; pH 6.2).
For `CCc1nc2ccc(Cl)cn2c1C(=O)NCc1ccc(N2CCC(c3ccc(OC(F)(F)F)cc3)CC2)cc1`, the solubility was 61 µM (PBS).
With `CC[C@H](C)[C@H](NC(=O)[C@H](CO)NC(=O)[C@H](CCCNC(=N)N)NC(C)=O)C(=O)N[C@H]1CSSC[C@@H](C(=O)N[C@H](C(N)=O)[C@@H](C)O)NC(=O)[C@H](CCCNC(=N)N)NC(=O)[C@H](Cc2c[nH]cn2)NC(=O)[C@H](C)NC(=O)CNC(=O)[C@H](Cc2c[nH]c3ccccc23)NC(=O)[C@H](CC(=O)O)NC(=O)[C@H](CCC(N)=O)NC(=O)[C@H](Cc2c[nH]c3ccccc23)NC(=O)[C@H](C(C)C)NC1=O` the solubility was 3690 µg/mL (PBS; pH 7.4).
`COc1ccc(Nc2nc(NCc3ccccc3)c3ccccc3n2)cc1F` gave a solubility of 0.08 µg/mL (aqueous buffer; pH 7.4).
`Cn1c(-c2nc3cc(C(=O)N4CCCC(N)C4)ccc3n2C)cc2ccccc21` (centres unmarked) gave a solubility of greater than 350 µM (aqueous buffer).
`Cl.Clc1ccc2c(nc(N3CCNCC3)n2Cc2ccccc2)c1-c1ccncc1` has a solubility of 200 µM (shake flask; aqueous buffer; 20 h, pH 6.5, 25 °C).
`CCC(F)(F)c1nc2nc(C)cc(Nc3ccc(S(F)(F)(F)(F)F)cc3)n2n1` gave a solubility of 15 to 30 µM (nephelometry; aqueous buffer; pH 6.5).
The solubility of `Cc1ccc(Nc2nc(NCc3ccccc3)c3ccccc3n2)cc1F` is reported as 0.05 µg/mL (aqueous buffer; pH 7.4).
For `CS(=O)(=O)N1CCN(Cc2cc3nc(-c4cccc5[nH]ncc45)nc(N4CCOCC4)c3s2)CC1`, the solubility was 1 µg/mL (FaSSIF).
`Cc1ccc(-c2ccccc2C(=O)Nc2c(C)cccc2C(=O)O)cc1` has a solubility of 175 µM (shake flask; aqueous buffer; 24 h, pH 6.5, 25 °C).
For `Cc1cc(F)cc(Nc2nc(NCc3ccccc3)c3ccccc3n2)c1`, the solubility was less than 0.01 µg/mL (aqueous buffer; pH 7.4).
The solubility of `CN1CCN(CC2CCN(c3cccc4[nH]c(-c5cc(F)cc(F)c5)nc34)CC2)CC1` is reported as greater than 200 µM (shake flask; aqueous buffer; pH 6.5).
The solubility of `OCCOc1cccc2c(NCc3ccccc3)nc(N3CCOc4ccccc43)nc12` is reported as 21.5 µg/mL (aqueous buffer; pH 5).
`Cc1ccc(S(=O)(=O)NCc2ccc(C(=O)NCCN(Cc3ccccc3)C(C)C)cc2)cc1` gave a solubility of 0.79 µg/mL (aqueous buffer; pH 7.4).
For `CC(C)(C)n1nc(-c2ccc3nc(OC4CCC4)ccc3c2)c(C(N)=O)c1N`, the solubility was 80.6 µM (PBS; pH 6.5, 25 °C).
For `Brc1ccccc1CNc1nc(NCc2ccccc2)c2ccccc2n1`, the solubility was 0.21 µg/mL (aqueous buffer; pH 5).
For `CC(C)CC(=O)N1CCC[C@H](COc2cccc3c2C(N)=NS(=O)(=O)N3)C1`, the solubility was 240 µM (aqueous buffer; pH 7.1).
For `COc1c(Cl)cccc1Nc1nc(NCc2ccccc2)c2ccccc2n1`, the solubility was 0.5 µg/mL (aqueous buffer; pH 5).
For `NC1CCN(c2nccc3[nH]c(-c4cccc(OC(F)(F)F)c4)nc23)CC1`, the solubility was greater than 200 µM (shake flask; aqueous buffer; pH 6.5).
`COCc1nc2nc(C)cc(Nc3ccc(C(F)(F)F)cc3)n2n1` gave a solubility of 150 to 300 µM (nephelometry; aqueous buffer; pH 6.5).
With `CC(C)Oc1ccc2cc(-c3nn(C(C)(C)C)c(N)c3C(N)=O)cnc2c1` the solubility was greater than 100 µM (PBS; pH 6.5, 25 °C).
For `CCCCCCCCCCCCCC(=O)Nc1ccc(CP(=O)(O)O)cc1`, the solubility was 1000 µg/mL (water).
With `CCOC(=O)c1ccc(O)cc1` the solubility was 1210 µg/mL (PBS; pH 7.4).
For `CCCn1nc(C(=O)N2CCCCC2)c2c1CCC(NCc1ccc(N3CCCCC3)cc1)C2` (centres unmarked), the solubility was 463 µM (PBS; 16 h, pH 7.4).
For `O=C(Nc1ccc(S(=O)(=O)N2CCC(Cl)CC2)cc1)c1ccc([N+](=O)[O-])o1`, the solubility was 9.4 µM (PBS; pH 7.4).
`CN(C)CCCN1c2ccccc2Sc2ccc(Cl)cc21` has a solubility of 810 µg/mL (FaSSIF; 24 h, pH 7.4, 37 °C).
With `CCc1nc2nc(C)cc(Nc3ccc(C(F)(F)F)cc3)n2n1` the solubility was 39 to 78 µM (nephelometry; aqueous buffer; pH 6.5).
`Cc1nnc(CCCCCN)nn1.Cl` has a solubility of greater than 500000 µM (water).
`O=C(/C=C/c1ccc(CN(CCO)CCc2c[nH]c3ccccc23)cc1)NO` has a solubility of 4100 µg/mL (simulated gastric fluid; 48 h, pH 2, 25 °C, acidic).
The solubility of `COc1cccc2c(NCc3ccccc3)nc(N3CCNc4ccccc43)nc12` is reported as 10.2 µg/mL (aqueous buffer; pH 6.2).
For `COc1cccc2c(-c3ccccc3)cc(-c3ccc(-c4ccc(C(=O)O)cc4)[nH]3)nc12`, the solubility was 0.26 µM (PBS; pH 7.4).
The solubility of `CCC(C)n1ncn(-c2ccc(N3CCN(c4ccc(OCC5COC(Cn6cncn6)(c6ccc(Cl)cc6Cl)O5)cc4)CC3)cc2)c1=O` (centres unmarked) is reported as 2.5 µg/mL (aqueous buffer; pH 6).
For `N=C(N)N1CC=C(c2coc(C(=O)Nc3ccc(C4=CCN(C(=N)N)CC4)c(F)c3)c2)CC1`, the solubility was 58 µg/mL (shake flask; aqueous buffer; pH 7.4).
The solubility of `COc1cccc(OC)c1-c1nc(C(=O)N[C@@H](CC(C)C)C(=O)O)cn1-c1ccnc2cc(Cl)ccc12` is reported as greater than 52 µg/mL (aqueous buffer; pH 7.4).
